Reference: ChEMBL document CHEMBL2177098, “Synthesis and evaluation of novel ¹⁸F labeled 2-pyridinylbenzoxazole and 2-pyridinylbenzothiazole derivatives as ligands for positron emission tomography (PET) imaging of β-amyloid plaques” (J Med Chem, 2012)
Calls of active or inactive are those of the source. The calls are words filed in the database; no cut-off is given here.

Assays:
Mus musculus [1] = organism: Mus musculus; experiment: Binding affinity to amyloid beta plaques in transgenic C57BL6 mouse hippocampus expressing APP Swedish mutant/PSEN1 at 370 KBq/100 ul after 1 hr by autoradiographic analysis; type: tissue-based; conditions: tested as the 18F-labelled form
In short: (§1)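 Paraffin brain sections from 12-month-old Tg mice (C57BL6, APPswe/PSEN1) and age-matched controls, deparaffinized through xylene and graded ethanol, then PBS (0.2 M, pH 7.4) 30 min. Incubated with 18F tracer (370 KBq per 100 μL) 1 h at room temperature, washed in 40% EtOH, rinsed in water, then phosphor plate exposure 2 h. The same sections were afterwards stained with 0.125% thioflavin S in 10% EtOH for 3 min and washed in 40% EtOH.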

[2] = molecular target: Amyloid-beta precursor protein (Homo sapiens) (UniProt P05067); experiment: Binding affinity to amyloid beta plaques in Alzheimer patient brain at 370 KBq/100 ul after 1 hr by autoradiographic analysis; conditions: tested as the 18F-labelled form
Mus musculus [3] = organism: Mus musculus; experiment: Binding affinity to amyloid beta plaques in transgenic C57BL6 mouse cortex expressing APP Swedish mutant/PSEN1 at 370 KBq/100 ul after 1 hr by autoradiographic analysis; conditions: tested as the 18F-labelled form; in short: as §1
Mus musculus [4] = organism: Mus musculus; experiment: Binding affinity to amyloid beta plaques in transgenic C57BL6 mouse hippocampus expressing APP Swedish mutant/PSEN1 at 370 KBq/100 ul after 1 hr by thioflavinS-staining method; type: tissue-based; conditions: tested as the 18F-labelled form; in short: as §1
Mus musculus [5] = organism: Mus musculus; experiment: Binding affinity to amyloid beta plaques in transgenic C57BL6 mouse cortex expressing APP Swedish mutant/PSEN1 at 370 KBq/100 ul after 1 hr by thioflavinS-staining method; conditions: tested as the 18F-labelled form; in short: as §1
[6] = Displacement of [125I]-IMPY from amyloid beta (1 to 42) fibrils after 2 hrs by gamma-counting analysis
In short: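 Competition binding with aggregated Aβ1-42 fibrils and [125I]IMPY (60000−100000 cpm/100 μL) in 0.05% BSA (1 mL total); inhibitors 10⁻⁴−10^−8.5 M in ethanol. Incubated 37 °C for 2 h, then GF/B vacuum filtration with PBS (0.02 M, pH 7.4) washes and γ counting. Three repeats; IC50 converted to Ki by Cheng−Prusoff.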

Sequence of Amyloid-beta precursor protein (Homo sapiens) (P05067 whole entry): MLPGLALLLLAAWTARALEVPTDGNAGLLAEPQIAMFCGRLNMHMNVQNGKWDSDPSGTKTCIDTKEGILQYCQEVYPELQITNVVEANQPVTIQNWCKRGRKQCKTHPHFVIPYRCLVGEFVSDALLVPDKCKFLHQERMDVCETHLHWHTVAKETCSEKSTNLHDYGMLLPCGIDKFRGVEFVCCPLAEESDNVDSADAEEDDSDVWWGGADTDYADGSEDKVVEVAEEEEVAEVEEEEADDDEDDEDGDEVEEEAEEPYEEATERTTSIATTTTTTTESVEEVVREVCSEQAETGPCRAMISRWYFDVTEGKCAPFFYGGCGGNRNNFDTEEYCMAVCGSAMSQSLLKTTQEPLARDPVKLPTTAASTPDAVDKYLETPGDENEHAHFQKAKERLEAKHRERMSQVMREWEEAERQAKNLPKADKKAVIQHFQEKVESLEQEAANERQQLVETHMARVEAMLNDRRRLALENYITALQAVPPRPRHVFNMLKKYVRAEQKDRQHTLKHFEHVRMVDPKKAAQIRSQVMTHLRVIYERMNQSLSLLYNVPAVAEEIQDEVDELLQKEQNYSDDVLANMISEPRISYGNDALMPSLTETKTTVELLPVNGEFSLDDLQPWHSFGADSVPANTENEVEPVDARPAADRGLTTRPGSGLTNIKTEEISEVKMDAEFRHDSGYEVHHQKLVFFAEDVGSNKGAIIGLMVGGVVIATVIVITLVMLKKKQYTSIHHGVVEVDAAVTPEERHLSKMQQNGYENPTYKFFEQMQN

**Q.** What does the source list for `CNc1ccc(-c2nc3ccc(OCCOCCOCCF)cc3s2)cn1`?
**A.** Activity (Mus musculus [1]): Active; Activity [2]: Active; Activity (Mus musculus [3]): Active; Activity (Mus musculus [4]): Active; Activity (Mus musculus [5]): Active; Ki [6]: 9.3 nM
